We go through 7 compounds from ChEMBL document CHEMBL1154138, “Antioxidant C-glucosylxanthones from the leaves of Arrabidaea patellifera” (J Nat Prod, 2008).

Each structure is given as a SMILES string. pEC50, pIC50: −log10 of the molar value. Some results are limits rather than exact numbers.

In general, pIC50 refers to the negative decadic logarithm of the IC50, by convention in mol/L. High values mean a small IC50, low ones a large IC50. By pEC50 is commonly meant the negative decadic logarithm of the EC50, by convention in mol/L.

One assay concerns Plasmodium falciparum. Briefly: Antiplasmodial activity against chloroquine-sensitive Plasmodium falciparum 3D7 by [3H]hypoxanthine incorporation assay. It is filed as functional, organism-based.
Assay [1] has as its system Radical scavenging activity. Briefly: Antioxidant activity assessed as ratio of drug concentration to DPPH concentration causing 50% DPPH radical scavenging activity […]. It is filed as functional. On the technique in general: Loss of DPPH colour is used to gauge radical scavenging.
Assay [2] in a line: Antioxidant activity assessed as protection against peroxyl radical-induced alkaline phosphatase oxidation by fluorimetric assay. Type of assay: functional. In outline: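 Microplate assay on pure compounds measuring protection of alkaline phosphatase (ALP) against peroxyl radical-induced loss of activity. EC50 is the antioxidant concentration that protects ALP to 50% from this loss, reported as pEC50.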

On to `O=C(/C=C/c1ccc(O)cc1)OC[C@H]1O[C@@H](c2c(O)cc3oc4cc(O)c(O)cc4c(=O)c3c2O)[C@H](O)[C@@H](O)[C@@H]1O`, for which the pIC50 in the assay with Plasmodium falciparum is less than 4.42. Besides, in assay [1], the Ratio was determined as 0.23. Moreover, in assay [2], the pEC50 is 5.83.

Regarding `O=C(O[C@@H]1[C@@H](O)[C@H](c2c(O)cc3oc4cc(O)c(O)cc4c(=O)c3c2O)O[C@H](CO)[C@H]1O)c1ccc(O)cc1`, the pIC50 in the assay with Plasmodium falciparum is 4.58. Further, in assay [1], the Ratio was determined as 0.11. Moreover, the pEC50 in assay [2] is 6.01.

Take `O=C(/C=C/c1ccccc1)O[C@@H]1[C@@H](O)[C@H](c2c(O)cc3oc4cc(O)c(O)cc4c(=O)c3c2O)O[C@H](CO)[C@H]1O`: the Ratio in assay [1] came out at 0.16. Also, the pEC50 in assay [2] was 6.01.

As to `O=C(/C=C/c1ccc(O)cc1)O[C@@H]1[C@@H](O)[C@H](c2c(O)cc3oc4cc(O)c(O)cc4c(=O)c3c2O)O[C@H](CO)[C@H]1O`, the pIC50 in the assay with Plasmodium falciparum was 4.74. In addition, the Ratio in assay [1] amounted to 0.16. Besides, in assay [2], the pEC50 was 6.08.

For `O=c1c2cc(O)c(O)cc2oc2cc(O)c([C@@H]3O[C@H](CO)[C@@H](O)[C@H](O)[C@H]3O)c(O)c12` [MANGIFERIN], the pIC50 in the assay on Plasmodium falciparum is 4.62. Further, the Ratio in assay [1] is 0.12. For the same compound, the pEC50 in assay [2] was 5.90.

For the compound `O=c1c(O)c(-c2ccc(O)c(O)c2)oc2cc(O)cc(O)c12` [QUERCETIN], the Ratio in assay [1] is 0.092. Further, the pEC50 in assay [2] is 6.00.

As to `O=C(/C=C/c1ccc(O)c(O)c1)O[C@@H]1[C@@H](O)[C@H](c2c(O)cc3oc4cc(O)c(O)cc4c(=O)c3c2O)O[C@H](CO)[C@H]1O`, the Ratio in assay [1] came to 0.1. Moreover, the pEC50 in assay [2] was 5.93.
